Key:
Assay type in all cases: functional
Pseudomonas aeruginosa [1] = test: Potentiation of rifampicin-induced antibacterial activity against wild type Pseudomonas aeruginosa PAO1 assessed as fold reduction in rifampicin MIC at 7.5 uM incubated for 18 hrs by broth microdilution method
Method in brief: (§1)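 CLSI broth microdilution. Overnight cultures were set to 0.5 McFarland in saline, diluted 1:50 in Mueller-Hinton broth to a final 5 × 10^5 CFU/mL, and incubated 18 h at 37 °C against 2-fold antibiotic dilutions. A fixed adjuvant level was present throughout. MIC = lowest concentration with no visible turbidity, confirmed at 590 nm. Potentiation = fold drop in antibiotic MIC versus antibiotic alone.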

Pseudomonas aeruginosa [2] = test: Synergistic antibacterial activity against MDR/XDR Pseudomonas aeruginosa isolate PA264-104354 harboring GyrA T83I mutant assessed as fractional inhibitory concentration index in presence of ciprofloxacin incubated for 18 hrs by broth microdilution method
Method in brief: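 Checkerboard synergy assay. Antibiotic and adjuvant in twofold dilutions in Mueller-Hinton broth. Inoculum 5 × 10^5 CFU/mL from a 0.5 McFarland suspension, 18 h at 37 °C, MIC read by turbidity and confirmed at 590 nm. FIC = MIC in combination / MIC alone for each agent, FICI = sum. Interpreted as ≤0.5 synergy, 0.5–4 no interaction, >4 antagonism.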

Pseudomonas aeruginosa [3] = test: Potentiation of moxifloxacin-induced antibacterial activity against MDR/XDR Pseudomonas aeruginosa isolate PA259-96918 harboring GyrA T83I mutant assessed as fold reduction in moxifloxacin MIC at 7.5 uM incubated for 18 hrs by broth microdilution method; method in brief: as §1
Pseudomonas aeruginosa [4] = test: Potentiation of minocycline-induced antibacterial activity against MDR/XDR Pseudomonas aeruginosa isolate 91433 devoid of GyrA T83I mutant assessed as fold reduction in minocycline MIC at 7.5 uM incubated for 18 hrs by broth microdilution method
Pseudomonas aeruginosa [5] = test: Potentiation of rifampicin-induced antibacterial activity against MDR/XDR Pseudomonas aeruginosa isolate PA262-101856 harboring GyrA T83I mutant assessed as fold reduction in rifampicin MIC at 7.5 uM incubated for 18 hrs by broth microdilution method; method in brief: as §1
Pseudomonas aeruginosa [6] = test: Potentiation of minocycline-induced antimicrobial activity against MDR/XDR Pseudomonas aeruginosa isolate 101243 devoid of GyrA Thr83Ile mutant assessed as minocycline MIC50 incubated for 18 hrs by broth microdilution method (reference value: 16 microg/ml); details: isolate 101243, 18 h
Pseudomonas aeruginosa [7] = test: Potentiation of rifampicin-induced antimicrobial activity against MDR/XDR Pseudomonas aeruginosa isolate 101885 harboring GyrA Thr83Ile mutant assessed as rifampicin MIC50 incubated for 18 hrs by broth microdilution method (reference value: 8 microg/ml); details: isolate 101885, 18 h
Pseudomonas aeruginosa [8] = test: Potentiation of rifampicin-induced antimicrobial activity against MDR/XDR Pseudomonas aeruginosa isolate PA262-101856 harboring GyrA Thr83Ile mutant assessed as rifampicin MIC50 incubated for 18 hrs by broth microdilution method (reference value: 8 microg/ml); details: isolate PA262-101856, 18 h
Enterobacter cloacae = test: Potentiation of minocycline-induced antibacterial activity against Enterobacter cloacae 117029 assessed as fold reduction in minocycline MIC at 7.5 uM incubated for 18 hrs by broth dilution method
Method in brief: (§2)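 Antibiotic MIC determined by CLSI broth microdilution (MHB, 5 × 10^5 CFU/mL, 18 h, 37 °C), once alone and once with a fixed concentration of the adjuvant. Potentiation is the ratio of the antibiotic MIC alone to its MIC in the presence of the adjuvant.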

Acinetobacter baumannii [9] = test: Potentiation of rifampicin-induced antibacterial activity against multidrug-resistant Acinetobacter baumannii AB031 assessed as fold reduction in rifampicin MIC at 7.5 uM incubated for 18 hrs by broth dilution method; method in brief: as §1
Acinetobacter baumannii [10] = test: Potentiation of rifampicin-induced antibacterial activity against multidrug-resistant Acinetobacter baumannii 110193 assessed as fold reduction in rifampicin MIC at 7.5 uM incubated for 18 hrs by broth dilution method; method in brief: as §1
Pseudomonas aeruginosa [11] = test: Potentiation of minocycline-induced antimicrobial activity against MDR/XDR Pseudomonas aeruginosa isolate PA262-101856 harboring GyrA Thr83Ile mutant assessed as minocycline MIC80 incubated for 18 hrs by broth microdilution method (reference value: 32 microg/ml); details: isolate PA262-101856, 18 h
Pseudomonas aeruginosa [12] = test: Potentiation of rifampicin-induced antimicrobial activity against MDR/XDR Pseudomonas aeruginosa isolate 101885 harboring GyrA Thr83Ile mutant assessed as rifampicin MIC80 incubated for 18 hrs by broth microdilution method (reference value: 16 microg/ml); details: isolate 101885, 18 h
Pseudomonas aeruginosa [13] = test: Potentiation of rifampicin-induced antimicrobial activity against MDR/XDR Pseudomonas aeruginosa isolate 91433 devoid of GyrA Thr83Ile mutant assessed as rifampicin MIC80 incubated for 18 hrs by broth microdilution method (reference value: 16 microg/ml); details: isolate 91433, 18 h
Pseudomonas aeruginosa [14] = test: Potentiation of rifampicin-induced antimicrobial activity against MDR/XDR Pseudomonas aeruginosa isolate 101243 devoid of GyrA Thr83Ile mutant assessed as rifampicin MIC80 incubated for 18 hrs by broth microdilution method (reference value: 16 microg/ml); details: isolate 101243, 18 h
Acinetobacter baumannii [15] = test: Antimicrobial activity against multidrug-resistant Acinetobacter baumannii AB110193 incubated for 18 hrs by broth dilution method; details: AB110193, 18 h
Method in brief: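 Broth microdilution per CLSI: overnight cultures set to 0.5 McFarland in saline, diluted 1:50 in Mueller-Hinton broth to a final 5 × 10^5 CFU/mL, added to 2-fold serial dilutions, incubated 18 h at 37 °C; MIC is the lowest concentration without visible turbidity, confirmed at 590 nm.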

Klebsiella pneumoniae [16] = test: Synergistic antibacterial activity against Klebsiella pneumoniae 113254 assessed as fractional inhibitory concentration index in presence of minocycline incubated for 18 hrs by broth dilution method
Method in brief: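 Checkerboard titration of the adjuvant against the antibiotic, run under the CLSI microdilution conditions (MHB, 5 × 10^5 CFU/mL, 18 h, 37 °C). Each agent's FIC is its MIC in combination divided by its MIC alone; FICI is the sum of the two FICs. FICI ≤0.5 was read as synergy, >0.5–4.0 as no interaction, and >4.0 as antagonism.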

Escherichia coli = test: Potentiation of minocycline-induced antibacterial activity against Escherichia coli 94474 assessed as fold reduction in minocycline MIC at 4.1 uM incubated for 18 hrs by broth dilution method; method in brief: as §2
Klebsiella pneumoniae [17] = test: Potentiation of rifampicin-induced antibacterial activity against Klebsiella pneumoniae 113250 assessed as fold reduction in rifampicin MIC at 4.1 uM incubated for 18 hrs by broth dilution method; method in brief: as §2
Pseudomonas aeruginosa [18] = test: Potentiation of moxifloxacin-induced antibacterial activity against wild type Pseudomonas aeruginosa PAO1 assessed as fold reduction in moxifloxacin MIC at 9 uM incubated for 18 hrs by broth microdilution method; method in brief: as §2
Pseudomonas aeruginosa [19] = test: Potentiation of moxifloxacin-induced antibacterial activity against MDR/XDR Pseudomonas aeruginosa isolate PA259-96918 harboring GyrA T83I mutant assessed as fold reduction in moxifloxacin MIC at 9 uM incubated for 18 hrs by broth microdilution method; method in brief: as §1
Pseudomonas aeruginosa [20] = test: Potentiation of rifampicin-induced antibacterial activity against MDR/XDR Pseudomonas aeruginosa isolate PA260-97103 harboring GyrA T83I mutant assessed as fold reduction in rifampicin MIC at 9 uM incubated for 18 hrs by broth microdilution method; method in brief: as §1

## COc1c(N2C[C@@H]3CCCN(CCCCCCCCCCCCO[C@@H]4[C@@H](O)[C@H](N)C[C@H](N)[C@H]4O[C@H]4O[C@H](CN)[C@@H](O)C[C@H]4N)[C@@H]3C2)c(F)cc2c(=O)c(C(=O)O)cn(C3CC3)c12.Cl.Cl.Cl.Cl.Cl
Pseudomonas aeruginosa [1]
  fold change (FC): >=256
Pseudomonas aeruginosa [2]
  fractional inhibitory concentration index (FICI): 0.16
Pseudomonas aeruginosa [3]
  fold change (FC): 16
Pseudomonas aeruginosa [4]
  fold change (FC): 32
Pseudomonas aeruginosa [5]
  fold change (FC): 512
Pseudomonas aeruginosa [6]
  MIC50: 0.5 µg/mL
Pseudomonas aeruginosa [7]
  MIC50: 0.06 µg/mL
Pseudomonas aeruginosa [8]
  MIC50: 0.06 µg/mL
Enterobacter cloacae
  fold change (FC): 16
Acinetobacter baumannii [9]
  fold change (FC): 64
Acinetobacter baumannii [10]
  fold change (FC): 32
Pseudomonas aeruginosa [11]
  MIC80: 1 µg/mL
Pseudomonas aeruginosa [12]
  MIC80: 0.13 µg/mL
Pseudomonas aeruginosa [13]
  MIC80: 0.13 µg/mL
Pseudomonas aeruginosa [14]
  MIC80: 0.13 µg/mL

## Cl.Cl.Cl.Cl.Cl.NC[C@H]1O[C@H](O[C@H]2[C@H](OCCCCCCCCCCCCN3CCN(c4cc5c(cc4F)c(=O)c(C(=O)O)cn5C4CC4)CC3)[C@@H](O)[C@H](N)C[C@@H]2N)[C@H](N)C[C@@H]1O
Acinetobacter baumannii [15]
  MIC: > 128 µg/mL
Klebsiella pneumoniae [16]
  fractional inhibitory concentration index (FICI): 0.504
Escherichia coli
  fold change (FC): 16
Klebsiella pneumoniae [17]
  fold change (FC): 128

## Cl.Cl.Cl.Cl.Cl.Cl.NC[C@H]1O[C@H](O[C@H]2[C@H](OCCCCCCCCCCN3CCN(Cc4cccc5ccccc45)CC3)[C@@H](O)[C@H](N)C[C@@H]2N)[C@H](N)C[C@@H]1O
Pseudomonas aeruginosa [18]
  fold change (FC): 32
Pseudomonas aeruginosa [19]
  fold change (FC): 64
Pseudomonas aeruginosa [20]
  fold change (FC): 64

Reference: ChEMBL document CHEMBL4354800, “Amphiphilic nebramine-based hybrids Rescue legacy antibiotics from intrinsic resistance in multidrug-resistant Gram-negative bacilli” (Eur J Med Chem, 2019)
